Measured values reported in ChEMBL document CHEMBL1821666, “Anti-inflammatory principles from Cordyceps sinensis” (J Nat Prod, 2011).
Values after ≈ are worked out from the molar mass of the structure shown. Active and inactive are the calls of the source. The rule behind the calls is not given here.

Columns and labels:
[1] = Antioxidant activity assessed DPPH scavenging activity; format: functional
How it was run: (§1)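 DPPH free-radical scavenging was measured in a cell-free system, with IC50 determined. Constituents were also screened at 500 μM.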

[2] = (§2) Anti-inflammatory activity in human neutrophils assessed as inhibition of FMLP/CB-induced elastase release; format: functional, cell-based; conditions: Neutrophil
How it was run: (§3)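 Human neutrophils were activated with FMLP plus cytochalasin B (FMLP/CB). IC50 is the concentration giving 50% inhibition of the response. Values are mean ± SEM, n = 3–4.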

[3] = (§4) Anti-inflammatory activity in human neutrophils assessed as inhibition of FMLP/CB-induced superoxide anion generation; format: functional, cell-based; conditions: Neutrophil; how it was run: as §3
[4] = Antioxidant activity assessed DPPH scavenging activity at 500 uM; format: functional; how it was run: as §1
[5] = Anti-inflammatory activity in human neutrophils assessed as inhibition of FMLP/CB-induced superoxide anion generation at 10 ug/mL; format: functional; conditions: Neutrophil
How it was run: (§5)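 Human neutrophils were activated with FMLP/CB. Percentage inhibition of the response was measured with samples at 10 μg/mL. Values are mean ± SEM, n = 3–4, and significance was tested against the control value.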

[6] = Anti-inflammatory activity in human neutrophils assessed as inhibition of FMLP/CB-induced elastase release at 10 ug/mL; format: functional; conditions: Neutrophil; how it was run: as §5
Neutrophil [7] = test: as §2; format: functional, cell-based; how it was run: as §3
Neutrophil [8] = test: as §4; format: functional, cell-based; how it was run: as §3

| SMILES | inhibition [4] | other results |
| --- | --- | --- |
| O=c1c(-c2ccc(O)c(O)c2)coc2cc(O)ccc12 | – | IC50 [1]: 32 µM |
| CC(C)[C@@H](C)/C=C/[C@@H](C)[C@H]1CC[C@H]2C3=CC=C4C[C@@H](O[C@@H]5O[C@H](CO)[C@@H](O)[C@H](O)[C@H]5O)CC[C@]4(C)[C@H]3CC[C@]12C | inactive | IC50 [2]: 5.62 µg/mL (≈ 10.1 µM); IC50 [3]: 5.42 µg/mL (≈ 9.7 µM) |
| CC(C)C[C@@H]1NC(=O)[C@@H]2CC[C@@H](O)N2C1=O | inactive | – |
| CC(C)[C@@H]1NC(=O)[C@@H]2CCCN2C1=O | inactive | – |
| Cc1occc(=O)c1O | inactive | – |
| O=C(O)c1cc2c([nH]c3ccccc32)c(-c2ccc(CO)o2)n1 | inactive | – |
| O=C(O)c1ccco1 | inactive | – |
| O=C1C[C@H](O)[C@@H](CO)O1 | inactive | – |
| O=C1N[C@@H](Cc2ccc(O)cc2)C(=O)N2CCC[C@@H]12 | inactive | – |
| O=C1N[C@@H](Cc2ccccc2)C(=O)N2CCC[C@@H]12 | inactive | – |
| O=C1O[C@H]([C@@H](O)CO)C(O)=C1O [ASCORBIC ACID] | – | IC50 [1]: 38.6 µM |
| O=c1c(-c2ccc(O)cc2)coc2cc(O)ccc12 [DAIDZEIN] | inactive | IC50 [3]: 6.19 µg/mL (≈ 24.3 µM) |
| COc1cc(/C=C/C(=O)O[C@H]2CC[C@]34C[C@]35CC[C@]3(C)[C@@H]([C@H](C)CCC=C(C)C)CC[C@@]3(C)[C@@H]5CC[C@H]4C2(C)C)ccc1O [GAMMA ORYZANOL] | inactive | inhibition at 10 µg/mL [5]: 28.2%; inhibition at 10 µg/mL [6]: 41.6% |
| COc1ccc2c(c1)c(CC(=O)O)c(C)n2C(=O)c1ccc(Cl)cc1 [INDOMETHACIN] | inactive | IC50 [2]: 32 µg/mL (≈ 89.4 µM); IC50 [3]: 38.3 µg/mL (≈ 107 µM) |
| OCc1ccc(-c2nccc3c2[nH]c2ccccc23)o1 [PERLOLYRIN] | inactive | inhibition (Neutrophil [7]): Dose-dependent effect; IC50 [2]: 1.68 µg/mL (≈ 6.36 µM); inhibition (Neutrophil [8]): Dose-dependent effect; IC50 [3]: 0.45 µg/mL (≈ 1.7 µM) |
